Compound activity as filed in PubChem.
SKN-1 block: suppressors of acrylamide-induced Pgst-4::GFP reporter in worms, primary screen, SKN-1 inhibitor project, whole organism, uHTS, GFP/RFP fluorescence ratio, strain VP596; C. elegans VP596 Pgst-4::GFP/RFP ratio, 24 h; inhibition, % at 21.8 µM; actives 0.49% (n = 360,000); AID 624304, 2012;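 active = interference check ratio from 0.5 to 1.5 plus GFP to RFP signal ratio inhibition reaching or exceeding a fixed threshold, cut at about 30% in these data, passing the limit was not always enough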
Cneo AK release: Cryptococcus neoformans cell lysis inducers, primary screen, AK release luminescence, single concentration; C. neoformans lysis, adenylate kinase release luminescence, 4 h; normalised: neutral wells 0, clomiphene wells 100; lysis activity, % at 15 µM; actives 0.2% (n = 360,000);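 active = mean lysis activity across replicates of at least 80%, whatever share of replicates individually reach that level; inactive = mean lysis activity below 80%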
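Test system: log-phase Cryptococcus neoformans yeast cells; Quantity: yeast cell density of 5 × 10^6 cells/mL; Buffer or medium: YPD; Doses: single compound concentration per well; Timing: 4 h at 37 °C static, read 1 h later; Measured by: AK luminescence; Read-out basis: lysis from increased AK signal; Control set: Clomiphene as positive control.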
hiPSC survival: enhancers of single-cell hiPSC survival, primary screen, ATPlite luminescence; survival enhancement, % at 20 µM; 100% = ROCK inhibitor wells, 0% = DMSO; actives 0.044% (n = 360,000); in the data active = survival enhancement above about 18%;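 also: cells exposed to compounds for 16 hours before the ATP read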
MT1-MMP act inh: blockers of MT1-MMP proenzyme processing, primary screen, HT1080 RFP-PRO-GFP cells, GFP/RFP fluorescence | actives 0.061% (n = 360,000) | GFP/RFP ratio fluorescence, overnight; percent of plate control window, DMSO zero | GFP/RFP ratio change, % at 20 µM;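 active = GFP/RFP ratio change of at least 30% with cell ATP level not reduced by more than half and red fluorescence within 50% of control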
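Assay system: HT1080 RFP-PRO-GFP cells | Dosing: 20 µM single dose, 1% DMSO | Incubation: Cells overnight before dosing, compound overnight, 37 °C, 5% CO2 | Evaluation: GFP/RFP fluorescence ratio | Control set: DMSO-only wells and HT1080 RFP-L50D-GFP cell wells as references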
rRNA inh HTS: reduced GFP signal of wild-type E. coli, primary screen, bacterial rRNA inhibitor project, GFP/RFP fluorescence, OD600, single point | E. coli WT GFP vs humanized-ribosome RFP mutants, 24 h; hits give low values; DMSO median 0, no signal -100 | GFP signal change (wild-type ribosome), % (test concentration not listed) | actives 1.6% (n = 350,000) | AID 720706, 2013;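 active = significant combined selectivity score with lowered wild-type GFP, culture density cut under 30%, mutant RFP and density less affected; inactive = any of these conditions unmet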
DAGLB inh: DAGLB lipase inhibitors, primary screen, biochemical, fluorescence, HTS | Diacylglycerol lipase-beta (Homo sapiens), Q8NCG7 | inhibition, % at 5.17 µM | actives 0.059% (n = 340,000) | HEK293T DAGLB membrane lysate, EnzChek fluorogenic substrate; in the data active = inhibition above about 34%;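 also: 0% = enzyme with vehicle and 100% = wells lacking enzyme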
Target sequence (Q8NCG7 whole entry, looked up): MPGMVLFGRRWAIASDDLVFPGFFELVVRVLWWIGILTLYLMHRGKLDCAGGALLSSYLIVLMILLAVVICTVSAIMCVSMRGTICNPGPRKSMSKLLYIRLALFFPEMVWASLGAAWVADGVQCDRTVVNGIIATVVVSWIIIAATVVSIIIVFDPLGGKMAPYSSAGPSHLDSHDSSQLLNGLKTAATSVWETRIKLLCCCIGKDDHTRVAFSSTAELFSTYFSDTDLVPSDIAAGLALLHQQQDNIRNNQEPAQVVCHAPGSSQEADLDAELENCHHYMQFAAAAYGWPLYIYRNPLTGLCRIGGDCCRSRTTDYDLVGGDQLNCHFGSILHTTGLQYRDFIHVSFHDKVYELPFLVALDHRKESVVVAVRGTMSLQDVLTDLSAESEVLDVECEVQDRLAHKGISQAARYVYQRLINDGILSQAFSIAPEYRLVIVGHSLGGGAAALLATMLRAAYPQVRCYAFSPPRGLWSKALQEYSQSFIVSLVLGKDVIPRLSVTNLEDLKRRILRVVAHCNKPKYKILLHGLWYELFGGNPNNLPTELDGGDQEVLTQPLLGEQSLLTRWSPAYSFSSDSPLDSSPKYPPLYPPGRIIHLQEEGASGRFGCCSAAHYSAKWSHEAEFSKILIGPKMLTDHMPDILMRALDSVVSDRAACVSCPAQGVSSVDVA
AID977621: growth inhibition of wild-type GFP E. coli, dose response, H69 mutant RFP, cherry-pick | shares compounds with rRNA inh HTS | E. coli wild-type GFP strain growth, fluorescence, 24 h | activity change, negative = inhibition at 50 µM | 1,900 tested, under 10 active;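 active = Wild-type ribosome reporter drop at least double the humanized mutant ribosome reporter drop, growth loss under a set limit; inconclusive = no clear call, values can overlap the other calls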;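 also: wild-type GFP and H69 mutant RFP strains grown together 50/50 in each well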
AID977628: E. coli growth inhibition, wild-type GFP versus h24 humanized RFP strain, dose response, h24 mutant RFP vs wild-type GFP, cherry-pick; E. coli WT GFP strain growth, fluorescence, 24 h; 1,900 tested, under 10 active; shares compounds with rRNA inh HTS; AID 977628, 2014; activity change, negative = inhibition at 50 µM;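 active = compound lowering the normal-ribosome reporter at least twice as much as the humanized-ribosome reporter, growth loss under a set limit; inconclusive = no clear call, values can overlap the other calls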;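 also: wild-type GFP and h24 humanized RFP strains co-cultured 1 to 1 per well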
An asterisk follows results filed as active; ? = inconclusive; / = not tested or not shown. In the library only some 1.8% were active in any assay of this set; here they are far more common.

SMILES	SKN-1 block	Cneo AK release	hiPSC survival	MT1-MMP act inh	rRNA inh HTS	DAGLB inh	AID977621	AID977628
CCCCOC(=O)C1CN(c2ccccc2)N=C1C(=O)OCC (stereo not drawn)	6.3	/	-2.3	-0.5	/	-3.9	/	/
O=S(=O)(c1ccc(Cl)cc1)n1cccn1	-2.0	/	1.0	-0.8	11.1	-3.0	/	/
Cn1nc(C(F)(F)F)c(-c2cccc(C(F)(F)F)c2)c1NC(=O)CSCC(=O)O	-3.2	/	-0.6	2.0	8.8	1.1	/	/
C[C@@H]1CCCCO[C@@H](CN(C)C)[C@H](C)CN([C@H](C)CO)C(=O)c2cc(NC(=O)Nc3cccc4ccccc34)ccc2O1	/	5.8	/	/	-1.4	/	-9.07	?
O=C(COC(=O)c1n[nH]c2ccccc12)Nc1cccc(S(=O)(=O)N2CCOCC2)c1	14.6	/	-0.4	3.9	-25.3*	-2.2	-17.7	-12.6
Cc1c(C#N)c(O)n(C)c(=O)c1N=Nc1ccc(S(N)(=O)=O)cc1	16.8	/	1.1	5.8	23.1	2.9	/	/
CCC(C(=O)Nc1ccncc1)c1ccccc1 (stereo not drawn)	-1.5	/	3.3	0.7	/	-0.9	/	/
C[C@@H]1CCCCO[C@@H](CN(C)C)[C@@H](C)CN([C@H](C)CO)C(=O)c2cc(NC(=O)Nc3cccc4ccccc34)ccc2O1	/	1.0	/	/	1.3	/	-3.91	?
CCOC(=O)CN(C(=O)CSc1nnc(CNc2ccc(C)cc2C)n1CC)c1ccccc1	-1.4	4.6	-0.8	3.7	/	2.3	/	/
CC(C)NC(=O)Nc1ccc2c(c1)C(=O)N([C@@H](C)CO)C[C@@H](C)[C@H](CN(C)C(=O)CCCN(C)C)OCCCC[C@H](C)O2	/	/	/	/	1.8	/	/	/
COc1cc(NC(=O)CSc2nc(C)cs2)cc(OC)c1	1.7	3.0	-0.2	-2.7	-29.6*	-0.7	-16.2	/
C[C@@H](NC(=O)C[C@@H]1CC[C@@H]2[C@H](COC[C@H](O)CN2C(=O)Nc2cccc(F)c2)O1)c1ccccc1	/	-0.6	/	/	-20.6*	/	/	?
O=C(c1cccc2c1-c1ccccc1C2)N1CCCCC1	-5.0	/	1.1	1.6	-21.9*	-0.7	-11	?
CN1CCN(C(=O)C[C@H]2CC[C@H]3[C@@H](COC[C@H](O)CN3C(=O)Nc3ccc(Cl)cc3)O2)CC1	/	-1.0	/	/	-25.0*	/	/	?
CCCCC(=O)N(Cc1ccc2c(c1)OCO2)Cc1nc2ccccc2c(=O)[nH]1	1.1	/	0.1	-1.4	-23.3*	-0.5	/	-3.76
COCCCNC(=O)c1ccc(-c2nc3ccccc3nc2-c2ccccc2)cc1	16.5	-0.6	-0.7	-3.0	-31.6*	/	0.2	-3.1
O=C1CCCc2ccccc2N1Cc1ccccc1	-0.8	/	-1.5	-0.8	-27.8*	-0.5	-7.87	-11.9
Cc1nc(C)c(C(=O)O)c(-c2ccsc2)c1C(=O)O	-8.6	-0.3	0.1	-0.1	11.5	/	/	/
COc1ccc2c(c1)c(C(C)=O)c(C)n2CCc1ccc(OC)c(OC)c1	14.0	1.9	-0.7	-9.4	-32.6*	0.9	-11.3	/
Cc1cccc(/C=N\NC(=O)c2ccccc2-n2cccc2)c1	-3.7	1.0	0.3	-3.1	1.2	0.4	/	/
C[C@H](CO)N1C[C@H](C)[C@H](CN(C)C)OCCCC[C@H](C)Oc2ccc(NC(=O)Nc3cccc4ccccc34)cc2C1=O	/	2.6	/	/	-2.1	/	0.894	?
